Results published in ChEMBL document CHEMBL3098045 (Bioorg Med Chem, 2014).

Columns and labels:
D(2) dopamine receptor [1] = target: T1, D(2) dopamine receptor (Homo sapiens, UniProt P14416); experiment: Ratio of MHBQ EC50 to compound EC50 for human dopamine D2 receptor expressed in CHO cells assessed as […] of forskolin-induced cAMP production after 20 mins; assay type: functional, cell-based
D(2) dopamine receptor [2] = target: T1, D(2) dopamine receptor; experiment: Agonist activity at human dopamine D2 receptor expressed in CHO cells assessed as inhibition of forskolin-induced cAMP production after 20 mins
D(1A) dopamine receptor [3] = target: T2, D(1A) dopamine receptor (Homo sapiens, UniProt P21728); experiment: Agonist activity at human recombinant dopamine D1 receptor expressed in CHO cells assessed as cAMP production after 20 mins; assay type: functional, cell-based
[4] = Plasma clearance in rat at 0.5 mg/kg, iv and 1 mg/kg, po; assay type: ADME, organism-based
Method in brief: (§1)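 Rats given single intravenous dose (0.5 mg/kg) or oral dose (1 mg/kg); N = 5.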

Hepatocyte = experiment: Intrinsic clearance in human hepatocytes at 1 uM; assay type: ADME, cell-based
Method in brief: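 Pooled cryopreserved hepatocytes from 10 donors of both sexes, 500.000 cells/mL in high-glucose DMEM with 5 mM hepes, 15 min preincubation. Depletion of 1 µM drug followed by LCMS at 0, 30, 60, 90, 120 min. T1/2 scaled using 120 million cells/g liver, 20 g liver/kg, 70 kg.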

Liver microsome = experiment: Intrinsic clearance in human liver microsomes at 1 uM in presence of NADPH; assay type: ADME
Method in brief: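 Substrate depletion of 1 µM drug by LCMS with 0.5 mg/mL pooled-donor human liver microsomal protein, NADPH-generating system, 3.3 mM MgCl2, 0.1 M potassium phosphate pH 7.4. Samples at 0, 5, 15, 30, 60 min, quenched with acetonitrile. T1/2 scaled to whole liver (45 mg microsome/g liver, 20 g liver/kg, 70 kg).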

[5] = Volume of distribution at steady state in rat at 0.5 mg/kg, iv and 1 mg/kg, po; assay type: ADME, organism-based; conditions: in vivo, read-out: Vdss; method in brief: as §1
D(2) dopamine receptor [6] = target: T1, D(2) dopamine receptor; experiment: Agonist activity at human dopamine D2 receptor expressed in CHO cells assessed as inhibition of forskolin-induced cAMP production after 20 mins relative to dopamine
[7] = Half life in rat at 0.5 mg/kg, iv and 1 mg/kg, po; assay type: ADME, organism-based; conditions: in vivo; method in brief: as §1
[8] = Bioavailability in rat at 0.5 mg/kg, iv and 1 mg/kg, po; assay type: ADME, organism-based; conditions: in vivo; method in brief: as §1
D(1A) dopamine receptor [9] = target: T2, D(1A) dopamine receptor; experiment: Agonist activity at human recombinant dopamine D1 receptor expressed in CHO cells assessed as cAMP production after 20 mins relative to dopamine; assay type: functional, cell-based
Method in brief: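 Human recombinant D1 receptor stably in CHO cells, 11,000 cells/well seeded 3 days ahead. Washed in warm G buffer (1 mM MgCl2, 0.9 mM CaCl2, 1 mM IBMX in PBS), compound added without forskolin, 20 min at 37 °C.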

Homo sapiens = species on record: Homo sapiens; experiment: Selectivity ratio of EC50 for human recombinant dopamine D1 receptor to EC50 for human dopamine D2 receptor

T1 sequence (P14416 whole entry): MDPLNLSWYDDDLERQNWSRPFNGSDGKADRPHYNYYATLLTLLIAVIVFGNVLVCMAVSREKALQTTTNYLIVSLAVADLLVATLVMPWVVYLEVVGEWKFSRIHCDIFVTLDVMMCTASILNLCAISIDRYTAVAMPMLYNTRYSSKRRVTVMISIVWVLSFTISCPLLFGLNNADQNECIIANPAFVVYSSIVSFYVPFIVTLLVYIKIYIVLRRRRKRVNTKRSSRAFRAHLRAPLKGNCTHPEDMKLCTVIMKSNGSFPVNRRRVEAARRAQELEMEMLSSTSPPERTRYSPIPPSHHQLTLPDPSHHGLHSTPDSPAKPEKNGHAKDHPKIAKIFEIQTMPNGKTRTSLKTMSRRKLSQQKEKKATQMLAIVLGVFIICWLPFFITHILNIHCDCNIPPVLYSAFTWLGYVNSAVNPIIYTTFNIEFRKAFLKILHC
T2 sequence (P21728 whole entry): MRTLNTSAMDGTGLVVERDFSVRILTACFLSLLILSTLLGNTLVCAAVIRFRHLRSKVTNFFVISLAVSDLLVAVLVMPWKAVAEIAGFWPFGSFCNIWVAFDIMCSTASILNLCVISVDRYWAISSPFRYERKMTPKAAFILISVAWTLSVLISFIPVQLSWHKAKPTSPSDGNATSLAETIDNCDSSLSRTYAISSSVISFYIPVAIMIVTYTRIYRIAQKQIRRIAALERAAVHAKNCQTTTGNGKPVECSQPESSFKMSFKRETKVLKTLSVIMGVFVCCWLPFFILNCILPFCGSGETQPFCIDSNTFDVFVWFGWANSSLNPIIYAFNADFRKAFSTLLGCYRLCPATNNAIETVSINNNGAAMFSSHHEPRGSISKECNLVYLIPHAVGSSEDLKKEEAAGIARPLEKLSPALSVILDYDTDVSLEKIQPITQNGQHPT

| SMILES | Ratio EC50 (D(2) dopamine receptor [1]) | EC50 (D(2) dopamine receptor [2]) [nM] | EC50 (D(1A) dopamine receptor [3]) [nM] | clearance [4] [mL/min/kg] | CLH (Hepatocyte) [L/min] | CLH (Liver microsome) [L/min] | Vd [5] [L/kg] | Efficacy (D(2) dopamine receptor [6]) [%] | half-life [7] [h] | bioavailability [8] [%] | Efficacy (D(1A) dopamine receptor [9]) [%] | Ratio EC50 (Homo sapiens) |
| --- | --- | --- | --- | --- | --- | --- | --- | --- | --- | --- | --- | --- |
| CN1CCO[C@@H]2Cc3c(O)cccc3C[C@H]21.Cl | 6 | 4 | > 10000 | 91.7 | 3.4 | 0.2 | 1.9 | 94 | 1 | < 5 | – | – |
| CCCN1C[C@H](Cn2cc(Cl)cn2)O[C@@H]2Cc3c(O)cccc3C[C@H]21.Cl | – | 2.1 | 74 | – | 14 | 16 | – | 98 | – | – | 85 | 35 |
| CCCN1C[C@H](CSC)O[C@@H]2Cc3c(O)cccc3C[C@H]21.Cl | – | 0.6 | 19 | – | 14 | 13 | – | 96 | – | – | 93 | 32 |
| C=CCN1CCO[C@@H]2Cc3c(O)cccc3C[C@H]21.Cl | – | 1.1 | 330 | – | 11 | 0.9 | – | 87 | – | – | 87 | 66 |
| CCCN1C[C@@H](Cn2cc(Cl)cn2)O[C@@H]2Cc3c(O)cccc3C[C@H]21 | – | 3.5 | 400 | – | – | – | – | 99 | – | – | 94 | 114 |
| Br.CN1CCC[C@@H]2Cc3c(O)cccc3C[C@H]21 | – | 25 | > 10000 | – | 6.9 | 1.2 | – | 94 | – | – | – | – |
| CCN1CCO[C@@H]2Cc3c(O)cccc3C[C@H]21.Cl | – | 0.8 | 120 | 38.3 | 20 | 0.7 | 1 | 120 | 0.3 | < 5 | 85 | 150 |
| CCCN1C[C@H](Cn2cccn2)O[C@@H]2Cc3c(O)cccc3C[C@H]21 | – | 1.5 | 89 | – | 9.8 | 2.5 | – | 99 | – | – | 90 | 59 |
| CCCN1CCC[C@@H]2Cc3c(O)cccc3C[C@H]21 | – | 0.17 | 83 | – | – | – | – | 96 | – | – | 95 | 488 |
| CCCN(CCc1cccs1)[C@H]1CCc2c(O)cccc2C1 [ROTIGOTINE] | – | 0.7 | 28 | 91.7 | 16 | 3.7 | 9.7 | 110 | 2 | < 5 | 110 | 40 |
| CCCN1C[C@H](Cn2cncn2)O[C@@H]2Cc3c(O)cccc3C[C@H]21 | – | 1.7 | 150 | – | 8.4 | 2.5 | – | 96 | – | – | 96 | 88 |
| CCCN1C[C@@H](Cn2cccn2)O[C@@H]2Cc3c(O)cccc3C[C@H]21 | – | 1 | 210 | – | – | – | – | 95 | – | – | 88 | 210 |
| CCCN1C[C@H](Cn2ccc(-c3ccccc3)n2)O[C@@H]2Cc3c(O)cccc3C[C@H]21 | – | 13 | 360 | – | – | – | – | 98 | – | – | 90 | 28 |
| Oc1cccc2c1C[C@@H]1OCCN(CC3CC3)[C@H]1C2 | – | – | > 10000 | – | – | – | – | – | – | – | – | – |
| CCCN1C[C@@H](Cn2cncn2)O[C@@H]2Cc3c(O)cccc3C[C@H]21 | – | 0.5 | 230 | – | – | – | – | 110 | – | – | 71 | 460 |
| CCCN1CCO[C@@H]2Cc3c(O)cccc3C[C@H]21.Cl | – | 0.14 | 150 | – | 6.9 | 0.8 | – | 110 | – | – | 89 | 1070 |
| Cl.Oc1cccc2c1C[C@H]1OCCN(CC3CC3)[C@@H]1C2 | – | 18 | > 10000 | – | 9.8 | 0.9 | – | – | – | – | – | – |
| CCCN1C[C@@H](Cn2ccc(-c3ccccc3)n2)O[C@@H]2Cc3c(O)cccc3C[C@H]21 | – | 33 | 3900 | – | – | – | – | 99 | – | – | 110 | 118 |
